This is an account of results in ChEMBL document CHEMBL1145166, “Dipeptides as effective prodrugs of the unnatural amino acid (+)-2-aminobicyclo[3.1.0]hexane-2,6-dicarboxylic acid (LY354740), a selective group II metabotropic glutamate receptor agonist” (J Med Chem, 2005).

Series [1] can be described thus: Plasma concentration of LY-354740 in rats after oral administration of compound at a dose of 5 mg equiv 1/kg at 3 hr. The format is ADME. The note with it: rat. Put shortly: (§1)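 Male Fischer 344 rats (190–250 g), fasted overnight, food returned ~4 h postdose; single oral dose of prodrug molar-equivalent to 5 mg/kg parent, in pH 2.5 20 mM KHPO₄. Blood drawn at 0.5, 1 and 3 h; plasma stored at –20 °C or below until analysis. Three plasma samples per time point; parent and prodrug measured.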

Series [2] can be described thus: Inhibition of radiolabeled glycylsarcosine (Gly-Sar) uptake into chinese hamster ovary cells transfected with human PepT1 (CHO/hPepT1) done for 5-20 min at 37 degree C with compound. The format is functional, cell-based. As to conditions: Cricetulus griseus.
A short description of series [3]: Plasma concentration of LY-354740 in rats after oral administration of compound at a dose of 5 mg equiv 1/kg at 1 hr. The format is ADME. The note with it: rat. In outline: as §1
A further series concerns Caco-2. In words: Inhibition of radiolabeled glycylsarcosine (Gly-Sar) uptake into Caco-2 cells done for 15 min at 37 degree C with compound. The format is functional, cell-based. The note with it: Homo sapiens, Caco-2, 0.25 h.
Series [4] in a line: Plasma concentration of LY-354740 in rats after oral administration of compound at a dose of 5 mg equiv 1/kg at 0.5 hr. As to conditions: rat. The series is classed as ADME. Put shortly: as §1
A short description of series [5]: Area under concentration of compound in rats at a dose of 5 mg equiv 1/kg. The format is ADME. As to conditions: rat, in vivo. Put shortly:
as §1

Series [6] in a line: Plasma concentration of the prodrug and LY-354740 against the metabotropic glutamate receptor in rats after an oral dose of corresponding prodrug in 5 mg equiv 1/kg at 3 houre. The series is classed as ADME. The note with it: rat. Put shortly:
as §1

The test system of series [7] is Rattus norvegicus. In words: Onset of suppression of startle of compound in rat fear-potentiated startle assay at an oral dose of 0.01 and 0.1 mg/kg. The series is classed as functional. Put shortly:
(§2)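 Fed rats dosed orally. Three-day protocol: day 1 baseline startle (30 × 120 dB), groups of n = 8. Day 2 conditioning: 10 light (5 s)–shock (0.5 mA, 500 ms) pairings. Day 3, 24 h later: 20 noise-alone and 20 light+noise trials. Compound given at set pretreatment times before testing. Diazepam 0.6 mg/kg ip, 30 min pre-test, as positive control. MED = lowest dose with p < 0.05 versus control.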

Series [8] concerns Rattus norvegicus. In words: Duration of suppression of compound in rat fear-potentiated startle assay at an oral dose of 0.1 mg/kg. The format is functional. Put shortly:
as §2

In series [9] the target is Metabotropic glutamate receptor 2 (Rattus norvegicus, UniProt P31421). In words: Inhibition of [3H]LY-341,495 binding to mGlu2 receptors of rat brain.
Chain of Metabotropic glutamate receptor 2 (Rattus norvegicus, UniProt P31421) (P31421 whole entry): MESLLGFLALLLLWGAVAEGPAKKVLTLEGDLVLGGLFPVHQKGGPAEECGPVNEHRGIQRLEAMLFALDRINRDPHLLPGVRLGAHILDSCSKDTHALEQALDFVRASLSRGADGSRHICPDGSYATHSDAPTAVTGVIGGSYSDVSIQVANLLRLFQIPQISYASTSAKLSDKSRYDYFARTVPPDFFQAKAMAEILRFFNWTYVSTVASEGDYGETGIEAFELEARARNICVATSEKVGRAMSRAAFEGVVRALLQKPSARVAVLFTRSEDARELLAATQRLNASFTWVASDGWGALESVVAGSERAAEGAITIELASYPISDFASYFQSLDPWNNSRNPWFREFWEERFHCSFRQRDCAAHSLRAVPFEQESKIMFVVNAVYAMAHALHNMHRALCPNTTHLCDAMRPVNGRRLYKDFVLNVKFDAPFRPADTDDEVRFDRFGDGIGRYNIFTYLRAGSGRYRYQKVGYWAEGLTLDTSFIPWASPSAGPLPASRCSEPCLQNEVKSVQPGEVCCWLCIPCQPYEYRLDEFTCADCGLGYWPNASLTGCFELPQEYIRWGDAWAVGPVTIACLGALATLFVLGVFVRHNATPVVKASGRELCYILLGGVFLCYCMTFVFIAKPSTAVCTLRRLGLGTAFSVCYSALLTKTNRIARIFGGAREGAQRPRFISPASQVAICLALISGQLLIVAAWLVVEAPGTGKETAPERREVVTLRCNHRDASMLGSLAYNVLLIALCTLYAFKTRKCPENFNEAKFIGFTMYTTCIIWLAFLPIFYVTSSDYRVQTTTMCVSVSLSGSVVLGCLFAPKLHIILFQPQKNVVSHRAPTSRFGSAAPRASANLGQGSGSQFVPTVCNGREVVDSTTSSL
The target in series [10] is Metabotropic glutamate receptor 2 (Homo sapiens, UniProt Q14416). In words: Inhibition of [3H]LY-341,495 binding to recombinant human mGlu2 receptors.
Chain of Metabotropic glutamate receptor 2 (Homo sapiens, UniProt Q14416) (Q14416 whole entry): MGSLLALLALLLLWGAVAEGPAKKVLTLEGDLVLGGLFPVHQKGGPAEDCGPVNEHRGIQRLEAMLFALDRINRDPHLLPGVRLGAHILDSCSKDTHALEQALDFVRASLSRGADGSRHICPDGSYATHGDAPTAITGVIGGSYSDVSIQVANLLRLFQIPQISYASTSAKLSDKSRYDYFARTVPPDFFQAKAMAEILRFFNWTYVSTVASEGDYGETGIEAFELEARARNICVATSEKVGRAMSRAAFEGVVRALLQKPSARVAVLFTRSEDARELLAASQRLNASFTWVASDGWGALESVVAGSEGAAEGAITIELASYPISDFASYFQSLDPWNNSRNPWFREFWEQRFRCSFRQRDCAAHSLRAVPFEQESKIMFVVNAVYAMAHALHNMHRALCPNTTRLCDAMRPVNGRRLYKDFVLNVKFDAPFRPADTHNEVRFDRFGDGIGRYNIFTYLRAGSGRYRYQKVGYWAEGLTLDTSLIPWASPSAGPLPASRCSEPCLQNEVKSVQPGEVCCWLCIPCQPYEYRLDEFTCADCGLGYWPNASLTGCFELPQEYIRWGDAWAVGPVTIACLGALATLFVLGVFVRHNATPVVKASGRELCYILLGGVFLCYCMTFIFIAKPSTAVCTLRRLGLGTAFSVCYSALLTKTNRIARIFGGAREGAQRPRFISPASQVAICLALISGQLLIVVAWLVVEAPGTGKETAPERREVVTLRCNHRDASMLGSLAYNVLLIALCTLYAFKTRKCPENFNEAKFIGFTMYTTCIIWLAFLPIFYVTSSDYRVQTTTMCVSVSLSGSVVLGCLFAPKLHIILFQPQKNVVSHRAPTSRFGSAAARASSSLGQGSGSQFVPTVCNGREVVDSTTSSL
In series [11] the test system is Rattus norvegicus. In words: Duration of suppression of compound in rat fear-potentiated startle assay at an oral dose of 0.01 mg/kg; Range = 4-8 h. The format is functional. Put shortly:
as §2

The test system of series [12] is Rattus norvegicus. In words: Minimally effective dose for suppression of startle in rat fear-potentiated startle assay, p.o. The series is classed as functional. As to conditions: po, read-out: MED. Put shortly: as §2
For series [13], the target named is Metabotropic glutamate receptor 3 (Homo sapiens, UniProt Q14832). Kind of series: Inhibition of [3H]LY-341,495 binding to recombinant human mGlu3 receptors.
Chain of Metabotropic glutamate receptor 3 (Q14832 whole entry): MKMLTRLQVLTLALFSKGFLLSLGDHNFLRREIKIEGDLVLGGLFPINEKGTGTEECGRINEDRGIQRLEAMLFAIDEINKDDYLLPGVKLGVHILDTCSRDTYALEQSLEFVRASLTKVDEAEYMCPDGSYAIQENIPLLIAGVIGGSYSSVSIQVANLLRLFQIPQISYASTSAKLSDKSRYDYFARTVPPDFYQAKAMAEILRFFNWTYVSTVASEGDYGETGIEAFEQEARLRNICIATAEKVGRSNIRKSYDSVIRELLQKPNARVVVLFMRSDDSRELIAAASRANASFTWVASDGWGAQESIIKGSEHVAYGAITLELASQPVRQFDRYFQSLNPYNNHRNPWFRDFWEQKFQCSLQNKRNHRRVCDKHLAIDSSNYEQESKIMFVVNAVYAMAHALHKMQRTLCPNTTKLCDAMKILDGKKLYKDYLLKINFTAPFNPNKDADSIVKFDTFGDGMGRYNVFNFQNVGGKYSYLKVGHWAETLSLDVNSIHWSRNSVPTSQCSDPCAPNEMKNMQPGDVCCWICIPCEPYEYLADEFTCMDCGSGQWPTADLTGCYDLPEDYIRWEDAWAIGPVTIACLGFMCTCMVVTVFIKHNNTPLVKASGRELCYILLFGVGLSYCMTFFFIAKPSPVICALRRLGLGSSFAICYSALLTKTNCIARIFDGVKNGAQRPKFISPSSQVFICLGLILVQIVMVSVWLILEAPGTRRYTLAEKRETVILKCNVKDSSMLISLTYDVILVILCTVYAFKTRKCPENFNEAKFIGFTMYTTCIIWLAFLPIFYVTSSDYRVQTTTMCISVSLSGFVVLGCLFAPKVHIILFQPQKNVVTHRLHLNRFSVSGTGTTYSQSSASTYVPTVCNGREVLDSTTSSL
The subject of series [14] is Rattus norvegicus. In words: Onset of suppression of startle of compound in rat fear-potentiated startle assay at an oral dose of 3.0 mg/kg. The series is classed as functional.
Series [15] relates to Rattus norvegicus. In words: Minimally effective dose for suppression of startle in rat fear-potentiated startle assay, p.o.; Range = 0.3-3.0 mg/kg. The series is classed as functional. As to conditions: po, read-out: MED.
Series [16] concerns Rattus norvegicus. In words: Duration of suppression of compound in rat fear-potentiated startle assay at an oral dose of 3.0 mg/kg; Range = 8-24 h. The format is functional.

Turning to `C[C@H](N)C(=O)N[C@@H](C)C(=O)N[C@@]1(C(=O)O)CC[C@H]2[C@H](C(=O)O)[C@H]21.Cl`, the figures for the Plasma concentration in [1], in series [3] and in series [4] were 734 ng/mL, 1554 ng/mL and 3620 ng/mL, respectively. Besides, the IC50 (as a rule, the concentration that gives 50% inhibition) stood at 2.88 mM in series [2] and 7.29 mM in the series on Caco-2.

`CSCC[C@H](N)C(=O)N[C@@]1(C(=O)O)CC[C@H]2[C@H](C(=O)O)[C@H]21.Cl`: the results for the Plasma concentration in series [3] and in series [4] were 2107 ng/mL and 3720 ng/mL, respectively.

Regarding `C[C@@H](N)C(=O)N[C@@]1(C(=O)O)CC[C@H]2[C@H](C(=O)O)[C@H]21.Cl`, the Plasma concentration is 525 ng/mL in series [1], 191 ng/mL in series [3] and 81 ng/mL in series [4]. In addition, the values for the IC50 (in [2]; in the series with Caco-2) were 6.66 mM and more than 10 mM, respectively.

For `CSCC[C@H](NC(=O)[C@]1(N)CC[C@H]2[C@H](C(=O)O)[C@H]21)C(=O)O`, in [5], the AUC (usually concentration integrated over time) was determined as 16600 ng·h/mL. Moreover, the Plasma concentration came to 889 ng/mL in series [1], 808 ng/mL in series [3] and 602 ng/mL in [4].

On to `CC[C@H](C)[C@H](N)C(=O)N[C@@]1(C(=O)O)CC[C@H]2[C@H](C(=O)O)[C@H]21.Cl`, for which the Plasma concentration in [1] is 2032 ng/mL; in series [3] it was 1457 ng/mL; in series [4], 2009 ng/mL.

For the compound `Cl.NCCCC[C@H](N)C(=O)N[C@@]1(C(=O)O)CC[C@H]2[C@H](C(=O)O)[C@H]21`, the Plasma concentration in series [1] came to 246 ng/mL; in series [3], 147 ng/mL; in [4], 74 ng/mL.

On to `Cl.N[C@@H](CO)C(=O)N[C@@]1(C(=O)O)CC[C@H]2[C@H](C(=O)O)[C@H]21`, for which the Plasma concentration in series [3] is 1365 ng/mL; in series [4], 1497 ng/mL.

`Cl.O=C(O)[C@H]1[C@@H]2CC[C@@](NC(=O)[C@@H]3CCCN3)(C(=O)O)[C@@H]21`: the Plasma concentration in [6] was 670 ng/mL; in series [3], 455 ng/mL; in series [4], 319 ng/mL.

Take `N[C@@]1(C(=O)N[C@@H](Cc2ccc(O)cc2)C(=O)O)CC[C@H]2[C@H](C(=O)O)[C@H]21`: the Plasma concentration in [1] is 124 ng/mL; in series [3] it was 44 ng/mL; in [4], 30 ng/mL.

On to `N[C@@]1(C(=O)N[C@@H](CO)C(=O)O)CC[C@H]2[C@H](C(=O)O)[C@H]21`, for which the Plasma concentration in series [1] was 53 ng/mL; in series [4], 36 ng/mL.

As for `C[C@H](N)C(=O)N[C@@]1(C(=O)O)CC[C@H]2[C@H](C(=O)O)[C@H]21.Cl` [TALAGLUMETAD HYDROCHLORIDE], the Onset entry in the series on Rattus norvegicus [7] is “<=1 hr”. For the same compound, the AUC in [5] turned out to be 0 ng·h/mL. Further, the Plasma concentration was found to be 1770 ng/mL in [1], 3381 ng/mL in series [3] and 3732 ng/mL in series [4]. Further, the results for the Duration result in the series on Rattus norvegicus [8] and in the series on Rattus norvegicus [11] were “>=24 hr” and 8 h, respectively. In addition, the figures for the half-maximal inhibitory concentration (IC50) (in [2]; in the series on Caco-2) were 0.12 mM and 0.3 mM, respectively. Besides, the Ki (as a rule, the dissociation constant of the complex between target and ligand, obtained from inhibition or displacement) was more than 10 µM in [9], more than 10000 nM in [10] and more than 10000 nM in series [13]. Besides, in the series with Rattus norvegicus [12], the minimal effective dose was determined as 0.01 mg/kg.

In the case of `CC(C)[C@H](NC(=O)[C@]1(N)CC[C@H]2[C@H](C(=O)O)[C@H]21)C(=O)O`, the Plasma concentration in series [1] was found to be 10 ng/mL; in [3], 17 ng/mL; in series [4], 10 ng/mL.

For the compound `CC[C@H](C)[C@H](NC(=O)[C@]1(N)CC[C@H]2[C@H](C(=O)O)[C@H]21)C(=O)O`, the Plasma concentration in series [1] turned out to be 20 ng/mL; in series [3], 34 ng/mL; in series [4], 18 ng/mL.

Turning to `Cl.NCC(=O)N[C@@]1(C(=O)O)CC[C@H]2[C@H](C(=O)O)[C@H]21`, the Plasma concentration in [3] is 1992 ng/mL; in [4] it was 1707 ng/mL.

In the case of `CC(C)C[C@H](NC(=O)[C@]1(N)CC[C@H]2[C@H](C(=O)O)[C@H]21)C(=O)O`, the AUC in series [5] was determined as 21300 ng·h/mL. Moreover, the Plasma concentration in series [1] worked out at 919 ng/mL; in series [3] it was 798 ng/mL; in [4], 450 ng/mL. The half-inhibitory concentration (IC50) is 0.62 mM in [2] and more than 10 mM in the series with Caco-2.

On to `N[C@@]1(C(=O)N[C@@H](Cc2ccccc2)C(=O)O)CC[C@H]2[C@H](C(=O)O)[C@H]21`, for which the AUC in series [5] is 11400 ng·h/mL. Moreover, the Plasma concentration was 10 ng/mL in series [1], 45 ng/mL in series [3] and 20 ng/mL in series [4]. The IC50 in series [2] was determined as 1.54 mM; with Caco-2 it was 2.68 mM.

Take `Cl.N[C@@H](Cc1ccccc1)C(=O)N[C@@]1(C(=O)O)CC[C@H]2[C@H](C(=O)O)[C@H]21`: the AUC in series [5] was 194 ng·h/mL. Moreover, the figures for the Plasma concentration in series [1], in [3] and in series [4] were 1274 ng/mL, 2763 ng/mL and 1710 ng/mL, respectively. Also, the half-maximal inhibitory concentration (IC50) in series [2] was determined as 0.52 mM; with Caco-2, 0.42 mM.

As for `CC(C)C[C@@H](N)C(=O)N[C@@]1(C(=O)O)CC[C@H]2[C@H](C(=O)O)[C@H]21.Cl`, the results for the Plasma concentration in series [1], in series [3] and in [4] were 877 ng/mL, 894 ng/mL and 1478 ng/mL, respectively. Moreover, the values for the IC50 (in [2]; with Caco-2) were 1.7 mM and 6.31 mM, respectively.

Turning to `CC(C)C[C@H](N)C(=O)N[C@@]1(C(=O)O)CC[C@H]2[C@H](C(=O)O)[C@H]21.Cl`, in series [5], the AUC turned out to be 0 ng·h/mL. The Plasma concentration in [1] is 1152 ng/mL; in [3], 4323 ng/mL; in series [4], 4488 ng/mL. Also, the IC50 came out at 1.43 mM in series [2] and 5.01 mM in the series with Caco-2.

Regarding `N[C@@]1(C(=O)NCC(=O)O)CC[C@H]2[C@H](C(=O)O)[C@H]21`, in series [4], the Plasma concentration was determined as 19 ng/mL.

Consider `CC(C)[C@H](N)C(=O)N[C@@]1(C(=O)O)CC[C@H]2[C@H](C(=O)O)[C@H]21.Cl`, for which the Plasma concentration in [1] stood at 1136 ng/mL; in series [3] it was 2124 ng/mL; in series [4] it was 2387 ng/mL.

With `Cl.N[C@@H](Cc1ccc(O)cc1)C(=O)N[C@@]1(C(=O)O)CC[C@H]2[C@H](C(=O)O)[C@H]21`, the results for the Plasma concentration in series [3] and in [4] were 2163 ng/mL and 1915 ng/mL, respectively.

`N[C@@]1(C(=O)O)CC[C@H]2[C@H](C(=O)O)[C@H]21`: in the series with Rattus norvegicus [14], the Onset entry is on record as “<=1 hr”. Moreover, the minimal effective dose in the series with Rattus norvegicus [15] came out at 3 mg/kg. Moreover, the IC50 in [2] was more than 19 mM; in the series on Caco-2, more than 10 mM. In addition, the Duration with Rattus norvegicus [16] stood at 24 h. Besides, the Ki in series [10] came out at 84.7 nM; in series [13], 126 nM.

For `CC(C)C[C@H](NC(=O)[C@]1(NC(=O)[C@H](C)N)CCC2C1[C@H]2C(=O)O)C(=O)O` (stereo not given in full), the Plasma concentration in series [1] was 55 ng/mL; in [3], 26 ng/mL; in series [4], 44 ng/mL. Moreover, the IC50 in series [2] was found to be 1.34 mM; in the series on Caco-2, 3.05 mM.
